The target of experiment [1] is T1, Ectonucleotide pyrophosphatase/phosphodiesterase family member 3 (Homo sapiens) (UniProt O14638).
T1 sequence (whole entry): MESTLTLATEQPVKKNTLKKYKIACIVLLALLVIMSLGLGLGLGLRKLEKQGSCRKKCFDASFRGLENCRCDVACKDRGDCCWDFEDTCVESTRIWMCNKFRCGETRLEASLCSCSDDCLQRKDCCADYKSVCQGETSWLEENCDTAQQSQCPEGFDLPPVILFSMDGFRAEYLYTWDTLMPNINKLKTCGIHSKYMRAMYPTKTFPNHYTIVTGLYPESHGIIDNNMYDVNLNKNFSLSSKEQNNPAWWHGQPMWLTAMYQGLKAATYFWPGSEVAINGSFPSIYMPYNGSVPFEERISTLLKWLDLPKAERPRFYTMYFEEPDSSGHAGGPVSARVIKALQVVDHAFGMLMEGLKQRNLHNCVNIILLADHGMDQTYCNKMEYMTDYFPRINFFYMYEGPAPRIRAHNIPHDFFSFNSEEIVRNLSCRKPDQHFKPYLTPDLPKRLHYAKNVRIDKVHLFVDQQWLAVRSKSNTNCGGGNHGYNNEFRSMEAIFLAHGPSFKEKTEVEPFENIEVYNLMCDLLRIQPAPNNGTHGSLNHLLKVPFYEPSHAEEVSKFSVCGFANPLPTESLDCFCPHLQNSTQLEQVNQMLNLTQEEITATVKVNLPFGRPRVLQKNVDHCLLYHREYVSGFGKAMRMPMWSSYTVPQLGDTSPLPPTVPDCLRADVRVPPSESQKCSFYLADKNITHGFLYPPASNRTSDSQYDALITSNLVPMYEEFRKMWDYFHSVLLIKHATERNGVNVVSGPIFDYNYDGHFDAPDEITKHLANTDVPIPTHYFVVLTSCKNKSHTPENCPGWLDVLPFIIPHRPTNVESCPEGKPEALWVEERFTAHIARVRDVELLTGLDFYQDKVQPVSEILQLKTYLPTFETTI
As to the kind of experiment: Inhibition of human NPP3 expressed in COS7 cells assessed as production of p-nitrophenol using pnp-TMP as the substrate at 100 uM after 15 mins by malachite green reagent method. Conditions: COS-7. The experiment is classed as cell-based. The essentials:
(§1)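 Human NPP1, NPP2 (membrane lysate or conditioned medium for the secreted form) or NPP3 from transfected COS-7 cells, preincubated 3 min at 37 °C in 50 mM Tris pH 8.5 buffer with CaCl2, NaCl and KCl. Substrate and inhibitor both at 100 μM final. pnp-TMP: p-nitrophenol read at 405 nm at 15 min. ATP or Ap5A: stopped at 30 min with perchloric acid, then HPLC. Results as % residual activity versus control; three to six experiments in triplicate.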

In experiment [2] the target is T2, Ectonucleotide pyrophosphatase/phosphodiesterase family member 1 (Homo sapiens) (UniProt P22413).
T2 sequence (whole entry): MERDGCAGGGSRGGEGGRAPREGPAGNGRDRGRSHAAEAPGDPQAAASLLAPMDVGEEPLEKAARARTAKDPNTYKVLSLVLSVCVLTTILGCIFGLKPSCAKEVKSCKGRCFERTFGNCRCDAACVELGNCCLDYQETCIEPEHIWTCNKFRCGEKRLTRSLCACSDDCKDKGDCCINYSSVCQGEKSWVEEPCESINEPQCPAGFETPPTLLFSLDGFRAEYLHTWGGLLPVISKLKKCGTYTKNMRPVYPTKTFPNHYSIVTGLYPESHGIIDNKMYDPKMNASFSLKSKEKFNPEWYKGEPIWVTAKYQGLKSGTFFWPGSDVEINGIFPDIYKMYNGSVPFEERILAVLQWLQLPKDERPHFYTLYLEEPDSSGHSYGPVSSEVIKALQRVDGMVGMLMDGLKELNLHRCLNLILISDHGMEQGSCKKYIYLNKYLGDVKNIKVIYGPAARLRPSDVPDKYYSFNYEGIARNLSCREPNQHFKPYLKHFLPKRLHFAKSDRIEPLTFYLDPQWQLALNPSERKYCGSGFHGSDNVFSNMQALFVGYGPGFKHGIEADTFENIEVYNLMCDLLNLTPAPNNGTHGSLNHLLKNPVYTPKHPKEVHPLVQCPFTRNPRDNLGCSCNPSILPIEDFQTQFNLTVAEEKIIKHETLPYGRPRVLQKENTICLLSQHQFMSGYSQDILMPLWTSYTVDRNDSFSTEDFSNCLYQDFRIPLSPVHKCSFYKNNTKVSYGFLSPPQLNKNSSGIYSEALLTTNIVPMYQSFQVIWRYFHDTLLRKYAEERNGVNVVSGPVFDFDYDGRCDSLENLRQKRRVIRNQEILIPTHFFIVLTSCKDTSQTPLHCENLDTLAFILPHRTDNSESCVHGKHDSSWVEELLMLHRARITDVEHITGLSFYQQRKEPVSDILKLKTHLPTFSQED
The experiment can be described thus: Inhibition of human NPP1 expressed in COS7 cells assessed as production of p-nitrophenol using Ap5A as the substrate at 100 uM after 30 mins […]. The experiment is classed as cell-based. Conditions: COS-7.

Experiment [3] has as its target T3, Ectonucleotide pyrophosphatase/phosphodiesterase family member 1 (Homo sapiens, UniProt P22413).
T3 sequence (P22413 whole entry): T2 sequence (whole entry)
As to the kind of experiment: Inhibition of human NPP1 expressed in COS7 cells assessed as enzyme-substrate-inhibitor dissociation constant using pnp-TMP as the substrate after 15 mins […]. The class given is cell-based, COS-7.

Experiment [4] concerns the target T4, Ectonucleoside triphosphate diphosphohydrolase 3 (Homo sapiens) (UniProt O75355).
T4 sequence (whole entry): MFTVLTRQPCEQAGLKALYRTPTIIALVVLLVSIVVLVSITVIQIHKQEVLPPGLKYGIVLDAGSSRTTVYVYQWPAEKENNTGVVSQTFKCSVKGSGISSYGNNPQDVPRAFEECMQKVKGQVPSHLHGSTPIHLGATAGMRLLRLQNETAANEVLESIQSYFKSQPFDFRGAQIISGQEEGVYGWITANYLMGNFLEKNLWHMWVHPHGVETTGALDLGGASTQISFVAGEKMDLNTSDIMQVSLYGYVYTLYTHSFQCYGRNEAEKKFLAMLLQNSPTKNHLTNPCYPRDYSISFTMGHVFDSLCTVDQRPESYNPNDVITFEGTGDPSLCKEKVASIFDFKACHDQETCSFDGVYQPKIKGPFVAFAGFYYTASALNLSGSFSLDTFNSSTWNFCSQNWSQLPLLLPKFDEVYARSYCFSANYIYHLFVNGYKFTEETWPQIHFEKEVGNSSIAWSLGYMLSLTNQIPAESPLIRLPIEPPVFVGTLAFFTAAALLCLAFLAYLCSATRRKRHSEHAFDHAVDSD
The experiment can be described thus: Inhibition of human NTPDase3 expressed in COS7 cells assessed as amount of inorganic phosphate released using ATP as the substrate at 100 uM after 15 mins by malachite green reagent method. The experiment is classed as cell-based. Conditions: COS-7. The essentials:
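Protein extracts of transfected COS-7 cells (ecto-5'-nucleotidase: 100 μM AMP substrate; NTPDases: 100 μM ATP) were preincubated 3 min at 37 °C in Tris-Ringer pH 7.3 with inhibitor at 100 μM final. After 15 min, malachite green stop; Pi read at 630 nm. Activity given as % of substrate-only control. Mean ± SD of three experiments in triplicate.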

Experiment [5] deals with Autotaxin (Homo sapiens) (UniProt Q13822). The experiment can be described thus: Inhibition of human secreted NPP2 expressed in COS7 cells assessed as production of p-nitrophenol using pnp-TMP as the substrate at 100 uM after 15 mins by malachite green reagent method. The experiment is classed as cell-based. Conditions: COS-7. The essentials:
as §1

The structures appear in SMILES notation.

Consider `Nc1ncnc2c1ncn2[C@H]1C[C@H](O)[C@@H](COP(=O)(O)CP(=O)(O)OP(=O)(O)CP(=O)(O)OC[C@H]2O[C@@H](n3cnc4c(N)ncnc43)C[C@@H]2O)O1`, for which the inhibition (commonly the drop in the measured response relative to a control, in per cent) stood at 30% in experiment [1], 60% in experiment [2], 10% in experiment [4] and 60% in experiment [5]. In addition, the Ki (usually a measure of affinity in units of concentration, obtained from inhibition or displacement) in experiment [3] stood at 80 µM.
Take `BP(=O)(OP(=O)(O)CP(=O)(O)OC[C@H]1O[C@@H](n2cnc3c(N)ncnc32)[C@H](O)[C@@H]1O)OP(=O)(O)CP(=O)(O)OC[C@H]1O[C@@H](n2cnc3c(N)ncnc32)[C@H](O)[C@@H]1O`: the inhibition was determined as 30% in experiment [1], 60% in experiment [2], 10% in experiment [4] and 60% in experiment [5]. For the same compound, the inhibition constant Ki in experiment [3] came to 31 µM.
For the compound `Nc1ncnc2c1ncn2[C@@H]1O[C@H](COP(=O)(O)CP(=O)(O)OP(=O)(O)CP(=O)(O)OC[C@H]2O[C@@H](n3cnc4c(N)ncnc43)[C@H](O)[C@@H]2O)[C@@H](O)[C@H]1O`, the inhibition in experiment [1] came out at 30%; in experiment [2], 20%; in experiment [4] it was 10%; in experiment [5] it was 60%. Besides, the inhibition constant Ki in experiment [3] amounted to 147 µM.
In the same order, the values of `BP(=O)(OP(=O)(O)CP(=O)(O)OC[C@H]1O[C@@H](n2cnc3c(N)ncnc32)C[C@@H]1O)OP(=O)(O)CP(=O)(O)OC[C@H]1O[C@@H](n2cnc3c(N)ncnc32)C[C@@H]1O` are 30%, 60%, 10%, 60% and 145 µM.

The record behind these values is ChEMBL document CHEMBL1799960, “Diadenosine 5',5''-(boranated)polyphosphonate analogues as selective nucleotide pyrophosphatase/phosphodiesterase inhibitors” (J Med Chem, 2010).
